# Measurements from paper PMC7709506 (ESMO Open, 2020).
# Experiments:
# [1] = Plasma pharmacokinetics after single and multiple dosing; assay type: in vivo, human; conditions: for Accumulation ratio, geometric mean (CV %): AUC0–last day 15 / day 1; for Mean (SD) metabolite to parent ratio: ORM-21444 AUC0–last / ODM-203 AUC0–last
# Summary of the method: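 Oral once-daily test compound. Capsule single dose on day 1 after a low-phosphate light breakfast. In tablet cohorts, one capsule dose was followed a week later by continuous daily tablets from 200 mg. Plasma sampled on day 1 and day 8 or 15 predose and 0.1–24 h post-dose, plus predose from day 8. Cmax, Tmax and AUC0–last (linear trapezoidal) were log-transformed. Accumulation = day 15/day 1 AUC; metabolite ratio = metabolite/parent AUC.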
# [2] = system: advanced or metastatic solid tumours; test: Preliminary antitumour activity; assay type: in vivo, human
# UGT1A1 = conditions: human liver microsomes; cited from earlier work
# [3] = system: cell lines with increased FGFR activity; conditions: cell lines with increased FGFR activity and known dependency on FGFR signalling; cited from earlier work
structure (smiles),measurement,setting,value
Cn1cc(-c2ccc3c(c2)ncn3-c2cc(NS(=O)(=O)C3CC3)cc(-c3ccc(F)cc3F)c2)cn1 [ODM-203],interindividual variability of steady-state AUC (coefficient of variation),[1]; 400 mg tablet group at day 15,90%
same,"Accumulation ratio, geometric mean (CV %)",[1]; tablet 200 mg (n=3),2.3 (23)
same,"Accumulation ratio, geometric mean (CV %)",[1]; tablet 300 mg (n=3),2.3 (123)
same,"Accumulation ratio, geometric mean (CV %)",[1]; tablet 400 mg (n=24),5.5 (76)
same,Mean (SD) metabolite to parent ratio,"[1]; tablet 200 mg, Day 1 (n=3)",0.043 (0.022)
same,Mean (SD) metabolite to parent ratio,"[1]; tablet 200 mg, Day 15 (n=3)",0.085 (0.043)
same,Mean (SD) metabolite to parent ratio,"[1]; tablet 300 mg, Day 1 (n=3)",0.061 (0.030)
same,Mean (SD) metabolite to parent ratio,"[1]; tablet 300 mg, Day 15 (n=3)",0.094 (0.004)
same,Mean (SD) metabolite to parent ratio,"[1]; tablet 400 mg, Day 1 (n=25)",0.048 (0.034)
same,Mean (SD) metabolite to parent ratio,"[1]; tablet 400 mg, Day 15 (n=24)",0.117 (0.031)
same,average Tmax in different cohorts,[1]; after a single dose,6 to 10 h
same,individual Tmax range,[1]; after a single dose,3 to 24 h
same,average accumulation ratios,"[1]; based on AUC0–last, different cohorts",2.3–5.5
same,tablet formulation compared with capsule formulation,[1]; in vivo,higher exposure and lower variability
same,AUC ratio (metabolite ORM-21444 to ODM-203),[1]; steady state,less than 0.15
same,half-life,"[1]; suggested by accumulation ratios, different cohorts",30 to 70 h
same,"Cmax, geometric mean (CV %)","[1]; tablet 200 mg, Day 1 (n=3)",1539 (9) ng/mL
same,"Median (min, max) Tmax","[1]; tablet 200 mg, Day 1 (n=3)",8.0 (7.7 to 11.1) h
same,"Cmax, geometric mean (CV %)","[1]; tablet 200 mg, Day 15 (n=3)",3118 (28) ng/mL
same,Mean (SD) Caverage,"[1]; tablet 200 mg, Day 15 (n=3)",2560 (719) ng/mL
same,"Median (min, max) Tmax","[1]; tablet 200 mg, Day 15 (n=3)",8.0 (6.0 to 11.2) h
same,"Cmax, geometric mean (CV %)","[1]; tablet 300 mg, Day 1 (n=3)",2608 (46) ng/mL
same,"Median (min, max) Tmax","[1]; tablet 300 mg, Day 1 (n=3)",6.0 (4.1 to 6.1) h
same,"Cmax, geometric mean (CV %)","[1]; tablet 300 mg, Day 15 (n=3)",4906 (148) ng/mL
same,Mean (SD) Caverage,"[1]; tablet 300 mg, Day 15 (n=3)",5652 (5460) ng/mL
same,"Median (min, max) Tmax","[1]; tablet 300 mg, Day 15 (n=3)",6.1 (3.1 to 8.7) h
same,"Cmax, geometric mean (CV %)","[1]; tablet 400 mg, Day 1 (n=25)",1933 (49) ng/mL
same,"Median (min, max) Tmax","[1]; tablet 400 mg, Day 1 (n=25)",6.3 (3.1 to 24.7) h
same,"Cmax, geometric mean (CV %)","[1]; tablet 400 mg, Day 15 (n=24)",9070 (81) ng/mL
same,Mean (SD) Caverage,"[1]; tablet 400 mg, Day 15 (n=24)",8928 (5148) ng/mL
same,"Median (min, max) Tmax","[1]; tablet 400 mg, Day 15 (n=24)",6.0 (0.0 to 23.3) h
same,overall response rate,"[2]; RECIST, all evaluable (7/76 patients)",9.2%
same,disease control rate,[2]; all evaluable,57.9%
same,median progression-free survival,[2]; non-FGFR patients,12.4 weeks
same,disease control rate,[2]; non-FGFR tumours,52.3%
same,overall response rate,[2]; non-FGFR tumours (3/44),6.8%
same,patients without disease progression at 16 weeks,[2]; non-FGFR tumours (16/42),38.1%
same,patients without disease progression at 16 weeks,[2]; overall (24/71),33.8%
same,median progression-free survival,[2]; patients with FGFR aberration(s),16.1 weeks
same,disease control rate,[2]; tumours with FGFR aberrations,65.6%
same,overall response rate,[2]; tumours with FGFR aberrations (4/32),12.5%
same,patients without disease progression at 16 weeks,[2]; tumours with FGFR aberrations (8/29),27.6%
same,IC50,UGT1A1,100 nM
same,cell proliferation,[3],suppresses cell proliferation
